ChEMBL document CHEMBL4706601, “The endocannabinoid system dual-target ligand N-cycloheptyl-1,2-dihydro-5-bromo-1-(4-fluorobenzyl)-6-methyl-2-oxo-pyridine-3-carboxamide improves disease severity in a mouse model of multiple sclerosis” (Eur J Med Chem, 2020)
The source made the active and inactive calls.

Key:
[1] = target: T1, Lysophosphatidylserine lipase ABHD12 (Homo sapiens, UniProt Q8N2K0); experiment: Inhibition of human ABHD12 expressed in HEK293 cells using 2-OG as substrate preincubated for 30 mins followed by substrate addition and measured after 5 mins by liquid scintillation spectroscopy; format: cell-based
T1 sequence (Q8N2K0 whole entry): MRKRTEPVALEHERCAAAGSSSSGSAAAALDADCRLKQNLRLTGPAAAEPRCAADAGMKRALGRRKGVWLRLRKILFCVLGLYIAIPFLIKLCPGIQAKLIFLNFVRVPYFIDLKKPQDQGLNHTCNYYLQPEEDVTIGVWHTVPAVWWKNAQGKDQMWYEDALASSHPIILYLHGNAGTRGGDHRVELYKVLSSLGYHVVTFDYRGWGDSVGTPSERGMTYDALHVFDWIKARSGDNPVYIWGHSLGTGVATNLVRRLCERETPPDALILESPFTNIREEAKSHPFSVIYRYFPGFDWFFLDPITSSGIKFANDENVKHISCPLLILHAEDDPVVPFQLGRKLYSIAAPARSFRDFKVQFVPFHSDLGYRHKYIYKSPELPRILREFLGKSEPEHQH
How it was run: (§1)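 Homogenates (40 µg) from HEK293 stably expressing hABHD6 or hABHD12 pre-incubated with compound 30 min at 37 °C in […], 0.1% BSA, pH 7.6; then 10 μM 2-OG for 5 min at 37 °C. Aqueous phase tritium counted after CHCl3:MeOH stop; no-enzyme blanks and non-transfected HEK293 hydrolysis subtracted. Controls WWL70 10 μM, THL 20 μM.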

[2] = system: Mus musculus; experiment: In vivo agonist activity at CB1R in BALB/c mouse assessed as reduction in body temperature at 5 mg/kg, ip measured after 1 hr by tetrad test; format: functional, organism-based
How it was run: (§2)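 BALB/c mice given 5 mg/kg i.p. in DMSO (20 µL), tested 1 h later. Rectal temperature change from basal; catalepsy by bar test (4 cm bar, 120 s cut-off); locomotion by rotarod latency to fall at 4 rpm (120 s cut-off, 3 trials); analgesia by hot plate at 54-56 °C, first paw lick or shake. n = 5-20 per group.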

[3] = target: Cannabinoid receptor 1 (Homo sapiens, UniProt P21554); experiment: Displacement of [3H]CP55940 from recombinant human CB1R expressed in CHO cell membranes incubated for 90 mins; set-up: species or system Membrane
Chain of Cannabinoid receptor 1 (P21554 whole entry): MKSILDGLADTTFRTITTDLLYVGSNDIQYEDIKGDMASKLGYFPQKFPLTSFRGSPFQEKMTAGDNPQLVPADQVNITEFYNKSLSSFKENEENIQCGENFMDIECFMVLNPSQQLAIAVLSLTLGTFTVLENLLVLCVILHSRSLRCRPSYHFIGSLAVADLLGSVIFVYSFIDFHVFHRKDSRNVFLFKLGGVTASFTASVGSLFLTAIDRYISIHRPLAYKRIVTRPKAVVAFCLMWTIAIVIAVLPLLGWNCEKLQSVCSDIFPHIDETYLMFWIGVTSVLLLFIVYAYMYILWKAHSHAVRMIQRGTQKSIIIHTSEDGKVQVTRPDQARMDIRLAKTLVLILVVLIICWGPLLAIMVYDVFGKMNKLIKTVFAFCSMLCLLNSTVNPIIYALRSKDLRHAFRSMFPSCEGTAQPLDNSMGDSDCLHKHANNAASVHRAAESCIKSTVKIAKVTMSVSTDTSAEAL

[4] = target: T2, Monoacylglycerol lipase ABHD6 (Homo sapiens, UniProt Q9BV23); experiment: Inhibition of human ABHD6 expressed in HEK293 cells using 2-OG as substrate preincubated for 30 mins followed by substrate addition and measured after 5 mins by liquid scintillation spectroscopy; format: cell-based; how it was run: as §1
T2 sequence (Q9BV23 whole entry): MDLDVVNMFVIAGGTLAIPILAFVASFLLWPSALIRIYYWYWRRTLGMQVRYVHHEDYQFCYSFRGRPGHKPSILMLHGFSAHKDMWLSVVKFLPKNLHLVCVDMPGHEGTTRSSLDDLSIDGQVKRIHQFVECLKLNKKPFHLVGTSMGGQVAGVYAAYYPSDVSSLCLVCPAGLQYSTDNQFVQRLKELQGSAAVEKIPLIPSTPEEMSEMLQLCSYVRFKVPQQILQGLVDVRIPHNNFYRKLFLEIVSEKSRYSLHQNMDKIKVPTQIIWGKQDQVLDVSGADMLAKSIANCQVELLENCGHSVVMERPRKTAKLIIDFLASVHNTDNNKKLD

[5] = system: Mus musculus; experiment: In vivo agonist activity at CB1R in BALB/c mouse assessed as reduction in spontaneous locomotion at 5 mg/kg, ip measured after 1 hr by rotarod test; format: functional, organism-based; how it was run: as §2
[6] = target: T3, Fatty-acid amide hydrolase 1 (Homo sapiens, UniProt O00519); experiment: Inhibition of FAAH in human U937 cells using [ethanolamine-1-3H]AEA as substrate preincubated for 15 mins followed by substrate addition and measured after 15 mins by liquid scintillation spectroscopy; format: cell-based, U-937
T3 sequence (O00519 whole entry): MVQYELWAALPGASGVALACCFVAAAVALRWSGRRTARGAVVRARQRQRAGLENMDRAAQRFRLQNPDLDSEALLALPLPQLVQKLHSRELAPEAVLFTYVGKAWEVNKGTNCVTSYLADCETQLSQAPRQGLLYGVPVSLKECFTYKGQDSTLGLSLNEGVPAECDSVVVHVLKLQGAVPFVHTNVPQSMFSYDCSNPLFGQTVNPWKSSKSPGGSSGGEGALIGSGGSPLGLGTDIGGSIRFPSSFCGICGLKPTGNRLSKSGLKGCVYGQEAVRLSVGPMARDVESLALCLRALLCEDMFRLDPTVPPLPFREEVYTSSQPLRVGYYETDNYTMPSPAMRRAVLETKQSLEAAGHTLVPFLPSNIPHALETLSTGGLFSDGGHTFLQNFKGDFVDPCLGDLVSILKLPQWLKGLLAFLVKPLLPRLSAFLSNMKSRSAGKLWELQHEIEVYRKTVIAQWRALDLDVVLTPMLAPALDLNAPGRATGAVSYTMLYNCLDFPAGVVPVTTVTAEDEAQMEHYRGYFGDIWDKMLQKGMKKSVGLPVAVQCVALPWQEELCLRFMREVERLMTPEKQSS
How it was run: (§3)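 Intact U937 cells, 10^6 per condition, pre-incubated with compound 15 min at 37 °C with shaking (screen at 10 μM; full curves for hits). Substrate: 1 μM AEA with 1 nM [3H]AEA (FAAH) or 10 μM 2-OG with 5 nM [3H]2-OG (MAGL), 15 min at 37 °C. Stopped with CHCl3:MeOH 1:1, aqueous tritium counted; mean ± SD, ≥3 experiments in triplicate.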

[7] = system: Mus musculus; experiment: In vivo agonist activity at CB1R in BALB/c mouse assessed as induction of analgesia at 5 mg/kg, ip measured after 1 hr by hotplate test; format: functional, organism-based; how it was run: as §2
[8] = target: T4, Monoglyceride lipase (Homo sapiens, UniProt Q99685); experiment: Inhibition of MAGL in human U937 cells using [glycerol-1,2,3-3H]2-OG as substrate preincubated for 15 mins followed by substrate addition and measured after 15 mins by liquid scintillation spectroscopy; format: cell-based, U-937; how it was run: as §3
T4 sequence (Q99685 whole entry): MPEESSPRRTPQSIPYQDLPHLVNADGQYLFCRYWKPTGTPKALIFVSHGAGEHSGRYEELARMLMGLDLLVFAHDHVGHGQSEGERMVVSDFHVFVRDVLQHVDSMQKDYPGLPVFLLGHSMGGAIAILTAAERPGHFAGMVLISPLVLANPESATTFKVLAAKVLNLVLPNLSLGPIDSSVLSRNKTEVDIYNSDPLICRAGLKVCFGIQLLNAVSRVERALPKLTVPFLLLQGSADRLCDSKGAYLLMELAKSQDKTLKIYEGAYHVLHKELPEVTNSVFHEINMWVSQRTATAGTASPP

[9] = target: Cannabinoid receptor 2 (Homo sapiens, UniProt P34972); experiment: Displacement of [3H]CP55940 from recombinant human CB2R expressed in CHO cell membranes incubated for 90 mins; set-up: species or system Membrane
Chain of Cannabinoid receptor 2 (P34972 whole entry): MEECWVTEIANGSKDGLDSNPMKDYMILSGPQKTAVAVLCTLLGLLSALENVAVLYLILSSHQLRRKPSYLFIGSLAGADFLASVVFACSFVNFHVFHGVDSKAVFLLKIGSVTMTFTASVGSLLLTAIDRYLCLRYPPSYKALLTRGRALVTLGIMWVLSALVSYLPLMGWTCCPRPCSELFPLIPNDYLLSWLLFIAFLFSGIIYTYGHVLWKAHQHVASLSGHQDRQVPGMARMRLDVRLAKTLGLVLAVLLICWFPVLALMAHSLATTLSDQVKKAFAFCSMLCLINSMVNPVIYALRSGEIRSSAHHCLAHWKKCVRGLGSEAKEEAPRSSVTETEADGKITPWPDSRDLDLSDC

[10] = system: Mus musculus; experiment: In vivo agonist activity at CB1R in BALB/c mouse assessed as catalpesy-like behaviour by measuring increase in immobility time at 5 mg/kg, ip measured after 1 hr by bar test; format: functional, organism-based; how it was run: as §2

Structure (SMILES) | IC50 [1] [nM] | Activity [2] | Ki [3] [nM] | IC50 [4] [nM] | Activity [5] | IC50 [6] [nM] | Activity [7] | IC50 [8] [nM] | Ki [9] [nM] | Activity [10]
Cc1c(Br)cc(C(=O)NC2CCCCCC2)c(=O)n1Cc1ccc(F)cc1 | > 10000 | Active | 2.9 | > 10000 | Active | 5900 | Active | > 10000 | 1.5 | Active
COc1ccc(-c2cc(C(=O)NC3CCCCCC3)c(=O)n(Cc3ccc(F)cc3)c2C)cc1 | > 10000 | inactive | 9.8 | 530 | inactive | 2000 | inactive | > 10000 | 26.2 | inactive
